Calls of active or inactive are those of the source. The rule behind the calls is not given here.
What was measured:
[1] = molecular target: T1, Toll-like receptor 9 (Mus musculus) (UniProt Q9EQU3); test: Activation of mouse TLR9 expressed in HEK293 assessed as induction of NF-kappaB activity reporter gene assay; type: cell-based
T1 sequence (whole entry): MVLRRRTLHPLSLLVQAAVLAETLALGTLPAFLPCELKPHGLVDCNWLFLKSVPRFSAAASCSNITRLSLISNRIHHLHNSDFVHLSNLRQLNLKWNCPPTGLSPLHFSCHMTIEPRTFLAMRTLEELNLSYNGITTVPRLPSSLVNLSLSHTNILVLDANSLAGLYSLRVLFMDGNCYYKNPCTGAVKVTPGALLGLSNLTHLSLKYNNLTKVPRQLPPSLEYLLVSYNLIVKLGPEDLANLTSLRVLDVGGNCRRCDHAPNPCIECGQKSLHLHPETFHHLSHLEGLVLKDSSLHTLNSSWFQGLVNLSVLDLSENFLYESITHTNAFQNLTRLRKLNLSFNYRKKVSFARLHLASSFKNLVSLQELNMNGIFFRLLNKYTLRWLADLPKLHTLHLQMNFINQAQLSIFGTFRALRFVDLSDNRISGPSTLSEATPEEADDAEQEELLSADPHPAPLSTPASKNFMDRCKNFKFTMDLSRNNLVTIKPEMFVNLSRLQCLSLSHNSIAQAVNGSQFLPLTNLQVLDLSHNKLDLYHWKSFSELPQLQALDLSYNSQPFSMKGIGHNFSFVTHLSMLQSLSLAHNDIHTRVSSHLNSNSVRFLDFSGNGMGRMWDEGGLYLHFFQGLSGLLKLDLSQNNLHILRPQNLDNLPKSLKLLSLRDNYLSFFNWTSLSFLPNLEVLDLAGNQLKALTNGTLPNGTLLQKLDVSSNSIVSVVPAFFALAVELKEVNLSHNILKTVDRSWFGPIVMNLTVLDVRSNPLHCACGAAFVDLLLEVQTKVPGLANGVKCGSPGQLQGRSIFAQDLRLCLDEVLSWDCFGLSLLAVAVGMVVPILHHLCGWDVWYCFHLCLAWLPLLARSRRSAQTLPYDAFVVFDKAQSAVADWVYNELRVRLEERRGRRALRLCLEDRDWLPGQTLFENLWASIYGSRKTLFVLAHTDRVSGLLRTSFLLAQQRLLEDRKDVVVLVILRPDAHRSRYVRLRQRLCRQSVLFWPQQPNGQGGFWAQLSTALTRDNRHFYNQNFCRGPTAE

[2] = molecular target: Toll-like receptor 3 (Homo sapiens) (UniProt O15455); test: Activation of human TLR3 expressed in HEK293 assessed as induction of NF-kappaB activity reporter gene assay; type: cell-based
PBMC [3] = test: Immunomodulatory activity in human PBMC assessed as induction of IL12 at 100 ug/ml after 24 hrs; type: functional, cell-based
Summary of the method: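 Human PBMCs plated at 5 × 10^6 cells/mL; compounds dissolved in PBS added at various concentrations, 37 °C for 24 h. Supernatant cytokines/chemokines quantified with human Luminex multiplex kit.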

PBMC [4] = test: Immunomodulatory activity in human PBMC assessed as induction of IFN-alpha at 100 ug/ml after 24 hrs

Chain of Toll-like receptor 3 (Homo sapiens) (O15455 whole entry): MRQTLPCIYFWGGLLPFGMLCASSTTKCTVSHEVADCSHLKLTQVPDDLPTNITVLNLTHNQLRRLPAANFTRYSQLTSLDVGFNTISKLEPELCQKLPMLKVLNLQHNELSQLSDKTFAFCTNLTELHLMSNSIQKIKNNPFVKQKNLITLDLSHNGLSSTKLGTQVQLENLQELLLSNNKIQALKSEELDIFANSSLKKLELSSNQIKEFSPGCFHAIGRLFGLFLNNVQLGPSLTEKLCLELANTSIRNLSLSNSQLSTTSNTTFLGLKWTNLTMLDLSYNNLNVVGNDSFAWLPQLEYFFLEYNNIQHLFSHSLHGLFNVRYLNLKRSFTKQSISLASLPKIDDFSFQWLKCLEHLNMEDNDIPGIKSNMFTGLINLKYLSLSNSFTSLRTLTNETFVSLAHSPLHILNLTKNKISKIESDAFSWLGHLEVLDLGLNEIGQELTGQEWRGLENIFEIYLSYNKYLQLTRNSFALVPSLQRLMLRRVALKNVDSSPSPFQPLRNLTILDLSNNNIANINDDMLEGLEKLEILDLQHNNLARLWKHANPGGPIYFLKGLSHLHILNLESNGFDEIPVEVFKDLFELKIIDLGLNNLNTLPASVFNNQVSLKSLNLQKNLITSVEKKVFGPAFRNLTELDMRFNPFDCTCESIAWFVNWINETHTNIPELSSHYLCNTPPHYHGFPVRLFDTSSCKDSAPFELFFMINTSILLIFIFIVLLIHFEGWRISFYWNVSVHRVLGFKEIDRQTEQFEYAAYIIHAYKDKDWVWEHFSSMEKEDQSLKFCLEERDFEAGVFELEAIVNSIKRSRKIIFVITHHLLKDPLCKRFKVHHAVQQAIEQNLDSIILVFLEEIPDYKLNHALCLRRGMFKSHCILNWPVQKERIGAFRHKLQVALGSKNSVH

Activity [1]	Activity [2]	Structure (SMILES)	Activity (PBMC [3])	IFN-alpha (PBMC [4])
inactive	inactive	Nc1ccn([C@@H]2O[C@H](CO)[C@@H](OP(=O)(S)OC[C@H]3O[C@@H](n4ccc(=O)[nH]c4=O)[C@H](O)[C@@H]3OP(=O)(S)OC[C@H]3O[C@@H](n4ccc5c(=O)[nH]c(N)nc54)[C@H](O)[C@@H]3OP(=O)(S)OC[C@H]3O[C@@H](n4cnc5c(N)ncnc54)[C@H](O)[C@@H]3OP(=O)(S)OC[C@H]3O[C@@H](n4ccc5c(=O)[nH]c(N)nc54)[C@H](O)[C@@H]3OP(=O)(S)OC[C@H]3O[C@@H](n4cnc5c(N)ncnc54)[C@H](O)[C@@H]3OP(=O)(S)OC[C@H]3O[C@@H](n4cnc5c(N)ncnc54)[C@H](O)[C@@H]3OP(=O)(S)OC[C@H]3O[C@@H](n4ccc5c(=O)[nH]c(N)nc54)[C@H](O)[C@@H]3OP(=O)(S)OC[C@H]3O[C@@H](n4ccc(N)nc4=O)[C@H](O)[C@@H]3OP(=O)(S)OC[C@H]3O[C@@H](n4ccc(=O)[nH]c4=O)[C@H](O)[C@@H]3OP(=O)(S)OC[C@H]3O[C@@H](n4ccc(=O)[nH]c4=O)[C@H](O)[C@@H]3OP(=O)(S)OCC(O)COP(=O)(S)O[C@H]3[C@@H](O)[C@H](n4ccc(=O)[nH]c4=O)O[C@@H]3COP(=O)(S)O[C@H]3[C@@H](O)[C@H](n4ccc(=O)[nH]c4=O)O[C@@H]3COP(=O)(S)O[C@H]3[C@@H](O)[C@H](n4ccc(N)nc4=O)O[C@@H]3COP(=O)(S)O[C@H]3[C@@H](O)[C@H](n4ccc5c(=O)[nH]c(N)nc54)O[C@@H]3COP(=O)(S)O[C@H]3[C@@H](O)[C@H](n4cnc5c(N)ncnc54)O[C@@H]3COP(=O)(S)O[C@H]3[C@@H](O)[C@H](n4cnc5c(N)ncnc54)O[C@@H]3COP(=O)(S)O[C@H]3[C@@H](O)[C@H](n4ccc5c(=O)[nH]c(N)nc54)O[C@@H]3COP(=O)(S)O[C@H]3[C@@H](O)[C@H](n4cnc5c(N)ncnc54)O[C@@H]3COP(=O)(S)O[C@H]3[C@@H](O)[C@H](n4ccc5c(=O)[nH]c(N)nc54)O[C@@H]3COP(=O)(S)O[C@H]3[C@@H](O)[C@H](n4ccc(=O)[nH]c4=O)O[C@@H]3COP(=O)(S)O[C@H]3[C@@H](O)[C@H](n4ccc(N)nc4=O)O[C@@H]3CO)[C@H]2O)c(=O)n1 (some centres not stated)	1750 pg/mL	123 pg/mL
inactive	inactive	Nc1ccn([C@@H]2O[C@H](COP(=O)(S)O[C@H]3[C@@H](O)[C@H](n4cnc5c(N)ncnc54)O[C@@H]3CO)[C@@H](OP(=O)(S)OC[C@H]3O[C@@H](n4ccc5c(=O)[nH]c(N)nc54)[C@H](O)[C@@H]3OP(=O)(S)OC[C@H]3O[C@@H](n4ccc(=O)[nH]c4=O)[C@H](O)[C@@H]3OP(=O)(S)OC[C@H]3O[C@@H](n4ccc5c(=O)[nH]c(N)nc54)[C@H](O)[C@@H]3OP(=O)(S)OC[C@H]3O[C@@H](n4cnc5c(N)nc(N)nc54)[C@H](O)[C@@H]3OP(=O)(S)OC[C@H]3O[C@@H](n4cnc5c(N)ncnc54)[C@H](O)[C@@H]3OP(=O)(S)OC[C@H]3O[C@@H](n4ccc5c(=O)[nH]c(N)nc54)[C@H](O)[C@@H]3OP(=O)(S)OC[C@H]3O[C@@H](n4ccc(N)nc4=O)[C@H](O)[C@@H]3OP(=O)(S)OC[C@H]3O[C@@H](n4ccc(=O)[nH]c4=O)[C@H](O)[C@@H]3OP(=O)(S)OC[C@H]3O[C@@H](n4ccc(=O)[nH]c4=O)[C@H](O)[C@@H]3OP(=O)(S)OCC(O)COP(=O)(S)O[C@H]3[C@@H](O)[C@H](n4ccc(=O)[nH]c4=O)O[C@@H]3COP(=O)(S)O[C@H]3[C@@H](O)[C@H](n4ccc(=O)[nH]c4=O)O[C@@H]3COP(=O)(S)O[C@H]3[C@@H](O)[C@H](n4ccc(N)nc4=O)O[C@@H]3COP(=O)(S)O[C@H]3[C@@H](O)[C@H](n4ccc5c(=O)[nH]c(N)nc54)O[C@@H]3COP(=O)(S)O[C@H]3[C@@H](O)[C@H](n4cnc5c(N)nc(N)nc54)O[C@@H]3COP(=O)(S)O[C@H]3[C@@H](O)[C@H](n4cnc5c(N)nc(N)nc54)O[C@@H]3COP(=O)(S)O[C@H]3[C@@H](O)[C@H](n4ccc5c(=O)[nH]c(N)nc54)O[C@@H]3COP(=O)(S)O[C@H]3[C@@H](O)[C@H](n4ccc(=O)[nH]c4=O)O[C@@H]3COP(=O)(S)O[C@H]3[C@@H](O)[C@H](n4ccc5c(=O)[nH]c(N)nc54)O[C@@H]3COP(=O)(S)O[C@H]3[C@@H](O)[C@H](n4ccc(N)nc4=O)O[C@@H]3COP(=O)(S)O[C@H]3[C@@H](O)[C@H](n4cnc5c(N)ncnc54)O[C@@H]3CO)[C@H]2O)c(=O)n1 (some centres not stated)	864 pg/mL	123 pg/mL
inactive	inactive	Nc1ccn([C@@H]2O[C@H](COP(=O)(S)O[C@H]3[C@@H](O)[C@H](n4cnc5c(N)ncnc54)O[C@@H]3COP(=O)(S)O[C@H]3[C@@H](O)[C@H](n4ccc5c(=O)[nH]c(N)nc54)O[C@@H]3COP(=O)(S)O[C@H]3[C@@H](O)[C@H](n4ccc(N)nc4=O)O[C@@H]3COP(=O)(S)O[C@H]3[C@@H](O)[C@H](n4ccc5c(=O)[nH]c(N)nc54)O[C@@H]3COP(=O)(S)O[C@H]3[C@@H](O)[C@H](n4ccc(=O)[nH]c4=O)O[C@@H]3COP(=O)(S)O[C@H]3[C@@H](O)[C@H](n4ccc5c(=O)[nH]c(N)nc54)O[C@@H]3COP(=O)(S)O[C@H]3[C@@H](O)[C@H](n4cnc5c(N)ncnc54)O[C@@H]3COP(=O)(S)O[C@H]3[C@@H](O)[C@H](n4cnc5c(N)ncnc54)O[C@@H]3CO)[C@@H](OP(=O)(S)OC[C@H]3O[C@@H](n4ccc(=O)[nH]c4=O)[C@H](O)[C@@H]3OP(=O)(S)OC[C@H]3O[C@@H](n4ccc(=O)[nH]c4=O)[C@H](O)[C@@H]3OP(=O)(S)OCC(O)COP(=O)(S)O[C@H]3[C@@H](O)[C@H](n4ccc(=O)[nH]c4=O)O[C@@H]3COP(=O)(S)O[C@H]3[C@@H](O)[C@H](n4ccc(=O)[nH]c4=O)O[C@@H]3COP(=O)(S)O[C@H]3[C@@H](O)[C@H](n4ccc(N)nc4=O)O[C@@H]3COP(=O)(S)O[C@H]3[C@@H](O)[C@H](n4cnc5c(N)ncnc54)O[C@@H]3COP(=O)(S)O[C@H]3[C@@H](O)[C@H](n4ccc5c(=O)[nH]c(N)nc54)O[C@@H]3COP(=O)(S)O[C@H]3[C@@H](O)[C@H](n4ccc(N)nc4=O)O[C@@H]3COP(=O)(S)O[C@H]3[C@@H](O)[C@H](n4ccc5c(=O)[nH]c(N)nc54)O[C@@H]3COP(=O)(S)O[C@H]3[C@@H](O)[C@H](n4ccc(=O)[nH]c4=O)O[C@@H]3COP(=O)(S)O[C@H]3[C@@H](O)[C@H](n4ccc5c(=O)[nH]c(N)nc54)O[C@@H]3COP(=O)(S)O[C@H]3[C@@H](O)[C@H](n4cnc5c(N)ncnc54)O[C@@H]3COP(=O)(S)O[C@H]3[C@@H](O)[C@H](n4cnc5c(N)ncnc54)O[C@@H]3CO)[C@H]2O)c(=O)n1 (some centres not stated)	171 pg/mL	123 pg/mL

— ChEMBL document CHEMBL1154352, “Toll-like receptor 7 selective synthetic oligoribonucleotide agonists: synthesis and structure-activity relationship studies” (J Med Chem, 2009)
